From PubChem BioAssay
Only some compounds are listed: those with a hit (about 3% of all), similar ones and a draw of the others.
rRNA inh HTS: reduced GFP signal of wild-type E. coli, primary screen, bacterial rRNA inhibitor project, GFP/RFP fluorescence, OD600, single point | 350,000 tested, 1.6% active | GFP signal change (wild-type ribosome), % (no concentration beside the values) | E. coli WT GFP vs humanized-ribosome RFP mutants, 24 h; stronger effect = lower value; DMSO median 0, no signal -100;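 active = significant combined selectivity score with lowered wild-type GFP, culture density cut under 30%, mutant RFP and density less affected; inactive = any of these conditions unmet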
PGC1a acetyl inh: inhibitors of PGC1a acetylation signal, primary screen, cell-based, U2OS, AlphaScreen, inhibitor mode; inhibition, % at 15.6 µM; AlphaScreen anti-acetyl-lysine; with virally co-expressed GCN5 acetyltransferase; 350,000 tested, 0.17% active; AID 651687, 2012;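 active = every replicate shows inhibition of at least 40%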;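 also: 0% = neutral control wells and 100% = positive control wells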
C2C12 statin: suppressors of statin myotoxicity in C2C12 myotubes, primary screen, cell-based, single point, plate reader | C2C12 myotubes + simvastatin, ATP luminescence, 48 h; scaled: DMSO 0, geranylgeraniol control 100 | rescue of ATP level, % at 7.49 µM | 330,000 tested, 0.78% active | AID 602340, 2012;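 active = mean ATP rescue above about 67%, or every replicate alone reaching that limit, limit read from the data, passing the limit was not always enough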;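 also: myotubes were challenged with 10 µM simvastatin during compound exposure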
S100A4 MyoIIA: inhibitors of S100A4-myosin IIA peptide binding, primary screen, biochemical, fluorescence polarization, TAMRA-MyoIIA peptide. Protein S100-A4 (Homo sapiens), P26447. inhibition, % at 10.7 µM. 360,000 tested, 0.14% active. AID 652163, 2013;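 active = mean inhibition of at least 70% across replicates, with every replicate also reaching that level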
Target sequence (P26447 whole entry, looked up): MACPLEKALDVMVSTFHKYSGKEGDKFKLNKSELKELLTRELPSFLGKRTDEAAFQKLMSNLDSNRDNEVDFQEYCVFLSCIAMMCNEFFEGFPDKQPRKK
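Test system: S100A4 monomer protein; Medium: HEPES pH 7.2 with CaCl2, KCl, NaCl, DTT, Triton; Probe or stimulus: TAMRA-labelled myosin IIA heavy-chain peptide probe, 5 nM; Doses: one dose per compound; Times: polarization read 5 min after assay mix addition, stable 5–60 min; Benchmarks: neutral control DMSO, positive control TFP.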
Cneo AK release: Cryptococcus neoformans cell lysis inducers, primary screen, AK release luminescence, single concentration; C. neoformans lysis, adenylate kinase release luminescence, 4 h; normalised: neutral wells 0, clomiphene wells 100; lysis activity, % at 15 µM; 360,000 tested, 0.2% active;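 active = mean lysis activity across replicates of at least 80%, whatever share of replicates individually reach that level; inactive = mean lysis activity below 80%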
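Material: C. neoformans cells; Schedule: 4 h static compound exposure, 37 °C, read 1 h post-reagent; Measured by: adenylate kinase release luminescence; Read-out: signal increase indicating cell lysis; Controls: Clomiphene as positive lysis control.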
SIRT5 block: SIRT5 desuccinylase inhibitors, primary screen, biochemical, fluorescence imaging, single point, set 5. NAD-dependent protein deacylase sirtuin-5, mitochondrial (Homo sapiens), Q9NXA8. Purified SirT5, succinyl-peptide AMC, trypsin-coupled fluorescence. inhibition, % at 15 µM. 330,000 tested, 1.1% active. AID 652115, 2013; in the data active = inhibition above about 15%
Target sequence (Q9NXA8 whole entry, looked up): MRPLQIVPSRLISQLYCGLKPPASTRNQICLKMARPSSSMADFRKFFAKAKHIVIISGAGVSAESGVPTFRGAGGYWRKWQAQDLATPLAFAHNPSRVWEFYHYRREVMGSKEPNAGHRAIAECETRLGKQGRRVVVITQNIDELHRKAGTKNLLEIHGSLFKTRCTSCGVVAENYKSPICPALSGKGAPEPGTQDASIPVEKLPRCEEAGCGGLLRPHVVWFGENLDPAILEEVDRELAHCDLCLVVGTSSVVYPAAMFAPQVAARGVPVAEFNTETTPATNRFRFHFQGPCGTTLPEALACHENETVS
Numbers without * were called inactive; · = no result given.

SMILES	rRNA inh HTS	PGC1a acetyl inh	C2C12 statin	S100A4 MyoIIA	Cneo AK release	SIRT5 block
C[C@@H]1CN([C@H](C)CO)C(=O)c2cc(NC(=O)CCC(F)(F)F)ccc2O[C@@H](C)CCCCO[C@@H]1CN(C)C(=O)CCC(F)(F)F	-1	-8	·	-5	6	0
COc1ccc2[nH]cc(CCNC(=S)NCCc3ccccc3)c2c1	-35*	·	-12	-6	2	-6
C[C@@H]1CN([C@H](C)CO)C(=O)c2cc(NC(=O)Cc3ccccc3)ccc2O[C@@H](C)CCCCO[C@@H]1CN(C)S(=O)(=O)c1ccc(F)cc1	2	-14	56	·	2	·
O=S(=O)(O)c1cc(Cl)cc(N=Nc2ccc(O)cc2O)c1O	-45	·	·	13	·	39*
O=C(CNC(c1ccccc1)c1ccccc1)Nc1ccccc1Br	-33*	-15	5	0	-1	-4
CO[C@H]1CN(C)C(=O)c2ccc(NC(=O)c3cnccn3)cc2OC[C@H](C)N(C(=O)C2CC2)C[C@@H]1C	0	0	22	4	-11	-2
O=C(NC1CC1)c1cc2cc3ccccc3nc2s1	-21*	7	-16	-1	-5	5
Cc1nn(-c2ccccc2)c(Cl)c1CN(C(=O)CCl)c1ccc(Cl)cc1	-32*	·	·	0	-1	·
O=C(CCNS(=O)(=O)c1ccc(Br)cc1)NCc1ccc2c(c1)OCO2	·	-22	152*	·	-3	·
COc1ccc2c3c(n(C)c2c1)[C@@H](CO)N(Cc1ccccc1)CC31CCN(C(=O)Nc2cccc(F)c2)CC1	-1	·	·	13	·	-3
CO[C@@H](CN(C)S(=O)(=O)c1ccc(C)cc1)[C@@H](C)CN(Cc1ccccc1Cl)[C@H](C)CO	-32	-10	-5	-7	7	2
CCCN1[C@@H]2Cn3c(ccc(-c4ccccc4OC)c3=O)[C@H]1[C@@H](C(=O)N1CCOCC1)[C@@H]2CO	2	·	·	-5	·	-7
COc1cccc(NC(=O)N2[C@H](CO)[C@H](c3ccccc3)[C@@H]2CNC(C)C)c1	5	-10	10	-12	1	0
Cc1ccc(S(=O)(=O)Oc2cccc(/C=N/Nc3ccc(C(=O)O)cc3)c2)cc1	-28*	-4	2	5	0	5
CC1=Nc2cc(C(=O)O)ccc2Sc2ccc(Br)cc21	-5	-1	15	-6	-4	23*
Cc1ccccc1CN1CCN(C(=O)c2cccc3ccccc23)CC1	-22*	-4	-4	-8	1	-1
COc1cc(OC)cc(-c2nc(N)n[nH]2)c1	·	-11	106*	·	3	·
C[C@H]1CN([C@@H](C)CO)S(=O)(=O)c2ccc(C#Cc3ccccc3)cc2O[C@H]1CN(C)C(=O)Nc1ccccc1	2	-12	-26	2	-3	5
CO[C@@H]1CN(C)C(=O)c2ccc(NC(=O)Nc3ccccc3F)cc2OC[C@@H](C)N(S(=O)(=O)CC(F)(F)F)C[C@H]1C	-2	-9	-7	-17	-12	0
O=C(CN1C(=O)c2ccccc2S1(=O)=O)NCCSCc1c(F)cccc1Cl	-30*	8	-8	-33	-1	-1
C[C@H]1CN([C@@H](C)CO)C(=O)Cc2cc(NS(C)(=O)=O)ccc2O[C@H]1CN(C)C(=O)Nc1ccc(C(F)(F)F)cc1	1	6	5	-4	8	9
Cc1[nH]n(C2=NCCS2)c(=O)c1N=Nc1cccc(C(F)(F)F)c1	-25*	·	·	-3	·	3
CN(C)CCCNC(=O)C[C@@H]1CC[C@@H](NS(=O)(=O)c2ccc(F)cc2)[C@@H](CO)O1	2	1	-8	-1	-9	0
COc1ccc(/C=C2\CN(Cc3ccccc3)C/C(=C\c3ccc(OC)c(O)c3)C2=O)cc1O	-3	·	99*	3	0	-3
CN(C)C1=NCC(CSC(=N)N)S1 (centres undefined)	-37*	·	6	48	0	·
SMILES	rRNA inh HTS	PGC1a acetyl inh	C2C12 statin	S100A4 MyoIIA	Cneo AK release	SIRT5 block
Cc1cc(C(=O)Nc2ccc3c(c2)C(=O)N(C)[C@H]2CC[C@@H](CC(=O)NC4CCCC4)O[C@@H]2CO3)no1	0	2	37	-13	1	6
COCC(C)n1c(C)cc(C(=O)COC(=O)c2oc3ccccc3c2C)c1C (centres undefined)	·	-6	73*	·	-1	·
CCCc1nnc(NC(=S)Nc2ccccc2)s1	18	7	·	-4	·	-2
CN1c2ccc(C#Cc3cccnc3)cc2[C@@H]2[C@@H](CCN2S(=O)(=O)c2ccccc2F)[C@@H]1CO	-3	-7	-56	120*	-25	-26
O=C(NCC[C@@H]1CC[C@H](NS(=O)(=O)c2ccc(Cl)cc2)[C@@H](CO)O1)c1ccccc1F	-1	0	-5	-5	-3	2
COc1ccc(-c2cc(C)nc(SCc3cccc(C(=O)O)c3)n2)cc1	-17	·	·	-4	·	·
Nc1nonc1-n1nnc(C(=O)N/N=C/c2ccccc2Cl)c1CSc1ccccc1	-18*	28	·	-3	-1	-3
Cc1noc(C)c1NC(=O)Nc1ccc2c(c1)C(=O)N([C@H](C)CO)C[C@H](C)[C@H](CN(C)C(=O)Nc1cccc3ccccc13)OCCCC[C@H](C)O2	-3	-12	·	·	-4	·
O=Cc1cc(N=Nc2ccc(S(=O)(=O)O)cc2)ccc1O	-20*	·	·	14	·	7
Cc1ccc(S(=O)(=O)ON=C2CCN(S(=O)(=O)c3ccccc3)CC2)cc1	·	-6	-20	·	1	·
c1ccc(COc2cccc(-c3cc4nc(NCCOc5ccccc5)ccn4n3)c2)cc1	14	-2	-7	-2	0	·
CC(C)(C)c1ccc(S(=O)(=O)NCC2CCCO2)cc1 (centres undefined)	-10	14	1	4	5	-2
O=C(O)CC1S/C(=N/N=C/C2CC=CCC2)NC1=O (centres undefined)	33	·	·	3	·	112*
CCOC(=O)c1ccc(NC(=O)Cn2nnc(-c3ccccc3C)n2)cc1	·	26	-10	·	2	·
